Assays:
SK-MEL-28 = assay: Cytotoxicity against human SK-MEL-28 cells after 96 hrs by MTT assay; type: functional, cell-based; details: SK-MEL-28, 96 h
Method in brief: (§1)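 ATCC cell lines, mycoplasma-free by Hoechst staining. Haematological lines in RPMI-1640, solid-tumour and normal fibroblast lines in their own media, all with 10% FCS and antibiotics, at 37 °C in 5% CO₂. Compounds added as serial dilutions from a 100 mM DMSO stock diluted in medium. Viability by MTT after 96 h at 37 °C. Mean ± SD of three independent determinations.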

MT4 = assay: Antiproliferative activity against human MT4 cells after 96 hrs by MTT assay; type: functional, cell-based; details: MT4, 96 h
Method in brief: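 Exponentially growing MT-4 cells (CD4+ human T-cells carrying integrated HTLV-1 genome), seeded at 1×10^5 cells/mL in RPMI-1640 with 10% FCS and antibiotics. Serial dilutions of compound (DMSO stock 100 mM, diluted in medium), 37 °C, 5% CO₂, 96 h. Viability read by MTT. 50% inhibition versus untreated controls by linear regression. Mean ± SD of three independent determinations.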

MRC5 = assay: Cytotoxicity against human MRC5 cells after 96 hrs by MTT assay; type: cell-based; details: MRC5, 96 h; method in brief: as §1
HepG2 = assay: Cytotoxicity against human HepG2 cells after 96 hrs by MTT assay; type: functional, cell-based; details: HepG2, 96 h; method in brief: as §1
[1] = Cytotoxicity against human SKMES1 cells after 96 hrs by MTT assay; type: functional, cell-based; details: SK-MES-1, 96 h; method in brief: as §1
DU-145 = assay: Cytotoxicity against human DU145 cells after 96 hrs by MTT assay; type: functional, cell-based; details: DU-145, 96 h; method in brief: as §1
MCF7 = assay: Cytotoxicity against human MCF7 cells after 96 hrs by MTT assay; type: functional, cell-based; details: MCF7, 96 h; method in brief: as §1
WIL2-NS = assay: Cytotoxicity against human WIL2-NS cells after 96 hrs by MTT assay; type: functional, cell-based; method in brief: as §1
CCRF-SB = assay: Cytotoxicity against human CCRF-SB cells after 96 hrs by MTT assay; type: functional, cell-based; method in brief: as §1
[2] = Cytotoxicity against human CRL7065 cells after 96 hrs by MTT assay; type: cell-based; details: CRL-7065, 96 h; method in brief: as §1
CCRF-CEM = assay: Cytotoxicity against human CCRF-CEM cells after 96 hrs by MTT assay; type: functional, cell-based; method in brief: as §1

O=C(C(=Cc1c(-c2ccccc2)[nH]c2ccccc12)C(=O)c1ccccc1)c1ccccc1
EC50 (SK-MEL-28): > 100 µM | EC50 (MT4): 8.9 µM | EC50 (MRC5): > 100 µM | EC50 (HepG2): > 100 µM | EC50 [1]: > 100 µM | EC50 (DU-145): > 100 µM | EC50 (MCF7): > 100 µM | EC50 (WIL2-NS): 72 µM | EC50 (CCRF-SB): 12 µM | EC50 [2]: > 100 µM | EC50 (CCRF-CEM): 12 µM

Cc1[nH]c2ccccc2c1/C=C(\C#N)S(=O)(=O)c1ccccc1
EC50 (MT4): > 100 µM

Cc1[nH]c2ccccc2c1C=C(C#N)C#N
EC50 (MT4): 56 µM

CCOC(=O)/C(=C/c1c(-c2ccccc2)[nH]c2ccccc12)C(=O)c1ccc([N+](=O)[O-])cc1
EC50 (SK-MEL-28): > 100 µM | EC50 (MT4): 1.5 µM | EC50 (MRC5): > 100 µM | EC50 (HepG2): 28 µM | EC50 [1]: 19 µM | EC50 (DU-145): 11 µM | EC50 (MCF7): 40 µM | EC50 (WIL2-NS): 2.4 µM | EC50 (CCRF-SB): 2.2 µM | EC50 [2]: > 100 µM | EC50 (CCRF-CEM): 1.8 µM

Cc1[nH]c2ccccc2c1/C=C(\C#N)S(C)(=O)=O
EC50 (MT4): > 100 µM

O=C(/C(=C\c1c(-c2ccccc2)[nH]c2ccccc12)C(=O)C(F)(F)F)c1ccco1
EC50 (SK-MEL-28): 33 µM | EC50 (MT4): 0.8 µM | EC50 (MRC5): 12 µM | EC50 (HepG2): 16 µM | EC50 [1]: 27 µM | EC50 (DU-145): 9.2 µM | EC50 (MCF7): 10 µM | EC50 (WIL2-NS): 2.3 µM | EC50 (CCRF-SB): 1.8 µM | EC50 [2]: 8.1 µM | EC50 (CCRF-CEM): 1.9 µM

N#C/C(=C\c1c(-c2ccccc2)[nH]c2ccccc12)C(=O)N1CCCCC1
EC50 (MT4): 9.6 µM

COC(=O)/C(=C\c1c(-c2ccccc2)[nH]c2ccccc12)S(=O)(=O)c1ccccc1
EC50 (MT4): 1 µM

N#C/C(=C\c1c(-c2ccccc2)[nH]c2ccccc12)C(N)=O
EC50 (MT4): 6 µM

CCOC(=O)/C(=C\c1c(-c2ccccc2)[nH]c2ccccc12)C(C)=O
EC50 (SK-MEL-28): 30 µM | EC50 (MT4): 0.6 µM | EC50 (MRC5): 31 µM | EC50 (HepG2): 19 µM | EC50 [1]: 23 µM | EC50 (DU-145): 11 µM | EC50 (MCF7): 32 µM | EC50 (WIL2-NS): 2.7 µM | EC50 (CCRF-SB): 1.6 µM | EC50 [2]: 83 µM | EC50 (CCRF-CEM): 1.4 µM

COc1cccc2c1C(=O)c1c(O)c3c(c(O)c1C2=O)C[C@@](O)(C(=O)CO)C[C@@H]3O[C@H]1C[C@H](N)[C@H](O)[C@H](C)O1 [DOXORUBICIN]
EC50 (SK-MEL-28): 0.7 µM | EC50 (MT4): 0.03 µM | EC50 (MRC5): 0.3 µM | EC50 (HepG2): 0.3 µM | EC50 [1]: 0.1 µM | EC50 (DU-145): 0.2 µM | EC50 (MCF7): 0.3 µM | EC50 (WIL2-NS): 0.04 µM | EC50 (CCRF-SB): 0.01 µM | EC50 [2]: 0.9 µM | EC50 (CCRF-CEM): 0.02 µM

CC(=O)C(=Cc1c(-c2ccccc2)[nH]c2ccccc12)C(C)=O
EC50 (MT4): 1.5 µM

Cn1cc(/C=C(\C#N)S(C)(=O)=O)c2ccccc21
EC50 (MT4): > 100 µM

CS(=O)(=O)/C(C#N)=C/c1c[nH]c2ccccc12
EC50 (MT4): > 100 µM

CC(C)OP(=O)(OC(C)C)/C(C#N)=C/c1c(-c2ccccc2)[nH]c2ccccc12
EC50 (MT4): 11 µM

CCOC(=O)/C(=C/c1c(-c2ccccc2)[nH]c2ccccc12)C(=O)c1ccc(Cl)cc1
EC50 (MT4): 9 µM

CC(=O)/C(=C\c1c(-c2ccccc2)[nH]c2ccccc12)S(=O)(=O)c1ccc(Cl)cc1
EC50 (MT4): > 100 µM

COCCOC(=O)/C(C#N)=C/c1c(-c2ccccc2)[nH]c2ccccc12
EC50 (SK-MEL-28): 9.3 µM | EC50 (MT4): 1.2 µM | EC50 (MRC5): > 100 µM | EC50 (HepG2): 85 µM | EC50 [1]: 5 µM | EC50 (DU-145): 4.2 µM | EC50 (MCF7): 12 µM | EC50 (WIL2-NS): 2.2 µM | EC50 (CCRF-SB): 2.2 µM | EC50 [2]: 76 µM | EC50 (CCRF-CEM): 1.6 µM

CCOC(=O)/C(C#N)=C/c1c(-c2ccccc2)[nH]c2ccccc12
EC50 (MT4): 1.7 µM

Cc1ccc(S(=O)(=O)/C(C#N)=C/c2c(-c3ccccc3)[nH]c3ccccc23)cc1
EC50 (MT4): 0.4 µM

CC(=O)/C(=C/c1c(-c2ccccc2)[nH]c2ccccc12)C(=O)c1ccccc1
EC50 (SK-MEL-28): > 100 µM | EC50 (MT4): 2 µM | EC50 (MRC5): > 100 µM | EC50 (HepG2): 79 µM | EC50 [1]: > 100 µM | EC50 (DU-145): > 100 µM | EC50 (MCF7): > 100 µM | EC50 (WIL2-NS): 12 µM | EC50 (CCRF-SB): 11 µM | EC50 [2]: > 100 µM | EC50 (CCRF-CEM): 8.1 µM

Cn1cc(/C=C(\C#N)S(=O)(=O)c2ccccc2)c2ccccc21
EC50 (MT4): > 100 µM

N#C/C(=C\c1c(-c2ccccc2)[nH]c2ccccc12)C(=O)c1ccc(Cl)cc1
EC50 (SK-MEL-28): 15 µM | EC50 (MT4): 0.4 µM | EC50 (MRC5): 14 µM | EC50 (HepG2): 37 µM | EC50 [1]: 19 µM | EC50 (DU-145): 11 µM | EC50 (MCF7): 28 µM | EC50 (WIL2-NS): 4.5 µM | EC50 (CCRF-SB): 0.6 µM | EC50 [2]: 7.4 µM | EC50 (CCRF-CEM): 1.1 µM

CCOC(=O)/C(=C/c1c[nH]c2ccccc12)C(=O)c1ccccc1
EC50 (MT4): > 100 µM

N#C/C(=C\c1c[nH]c2ccccc12)S(=O)(=O)c1ccccc1
EC50 (MT4): > 100 µM

N#CC(C#N)=Cc1c[nH]c2ccccc12
EC50 (MT4): 36 µM

CCOP(=O)(OCC)/C(C#N)=C/c1c[nH]c2ccccc12
EC50 (MT4): 80 µM

CC(C)(C)C(=O)/C(C#N)=C/c1c(-c2ccccc2)[nH]c2ccccc12
EC50 (MT4): 0.5 µM

N#C/C(=C\c1c(-c2ccccc2)[nH]c2ccccc12)C(=O)Nc1ccc(Cl)cc1
EC50 (MT4): 1.7 µM

CCOC(=O)/C(=C/c1c(-c2ccccc2)[nH]c2ccccc12)C(=O)c1ccccc1
EC50 (SK-MEL-28): > 100 µM | EC50 (MT4): 7 µM | EC50 (MRC5): > 100 µM | EC50 (HepG2): 31 µM | EC50 [1]: > 100 µM | EC50 (DU-145): 68 µM | EC50 (MCF7): 43 µM | EC50 (WIL2-NS): 12 µM | EC50 (CCRF-SB): 9.6 µM | EC50 [2]: > 100 µM | EC50 (CCRF-CEM): 8 µM

COC(=O)/C(=C\c1c[nH]c2ccccc12)S(=O)(=O)c1ccccc1
EC50 (MT4): > 100 µM

CCOC(=O)/C(=C/c1c[nH]c2ccccc12)C(=O)c1ccc([N+](=O)[O-])cc1
EC50 (MT4): 100 µM

— ChEMBL document CHEMBL3616442, “Unconventional Knoevenagel-type indoles: Synthesis and cell-based studies for the identification of pro-apoptotic agents” (Eur J Med Chem, 2015)
